CRFBP-R2 agonist: CRF-BP/CRF-R2 complex agonism; activation, % at 13.2 µM; actives 0.46% (n = 350,000); HEK293 CRF-R2/CRF-BP, calcium dye fluorescence (FLIPR); percent of saturating CRF peptide response;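 active = activation of at least 50%, plus an integration ratio under a set limit after plate pattern correction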;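 note: plate controls were neutral control wells without compound for no effect and CRF at EC100 for full effect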
V1aR counter: counter-screen for oxytocin receptor agonists: human V1a receptor agonists. P37288. CHO-V1R cells, Fluo-8 calcium fluorescence, agonist mode; 0% DMSO, 100% 3 nM vasopressin. activation, % at 3 µM. actives 0.25% (n = 320,000);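 active = activation above the mean activation of all tested compounds plus 3 SD, per screening run, cut at about 20% in these data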;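 note: signal is peak over basal fluorescence ratio across a 100 second FLIPR read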
Target sequence (P37288 whole entry, looked up): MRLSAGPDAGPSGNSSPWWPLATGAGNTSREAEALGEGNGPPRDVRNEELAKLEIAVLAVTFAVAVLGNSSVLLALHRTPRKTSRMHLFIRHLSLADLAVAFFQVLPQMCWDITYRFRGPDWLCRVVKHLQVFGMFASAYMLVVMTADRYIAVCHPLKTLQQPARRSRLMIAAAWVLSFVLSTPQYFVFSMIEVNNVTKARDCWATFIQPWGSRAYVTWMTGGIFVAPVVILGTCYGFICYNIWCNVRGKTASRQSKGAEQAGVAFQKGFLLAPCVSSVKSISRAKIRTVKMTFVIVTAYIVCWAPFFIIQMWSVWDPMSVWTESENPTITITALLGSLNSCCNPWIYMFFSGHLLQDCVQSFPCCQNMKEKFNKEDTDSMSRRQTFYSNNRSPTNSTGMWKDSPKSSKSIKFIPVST
zfTRPN1 agonist: agonists of zebrafish TRPN1 channel; HEK293 zebrafish TRPN1-YFP, Fluo-8 calcium fluorescence; 100% = response to 87 µM carbachol; activation, % at 3 µM; actives 0.18% (n = 220,000); AID 1424;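 active = activation above its plate's cutoff, the mean activation of test wells on that plate plus 3 SD, cut at about 19% in these data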;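 note: 0% = DMSO alone and 100% = 87 µM carbachol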
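Control set: carbachol 87 µM as high control, DMSO as low control; system: HEK293 stable line with zebrafish TRPN1-YFP; read-out: % activation versus carbachol response; detection: intracellular calcium fluorescence with Fluo-8; doses: single test compound dose, 3 µM nominal, 0.3% DMSO; schedule: dye 1 h 37 °C plus 30 min RT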
OXTR potentiate: human OXTR potentiation | P30559 | CHO-OTR cells, Fluo-8 calcium fluorescence, potentiator mode; 0% = oxytocin EC15, 100% = EC100 | activation, % at 3 µM | actives 0.061% (n = 320,000) | AID 2445;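 active = activation above that plate's cutoff, the mean activation of tested compounds plus 3 SD, cut at about 6.6% in these data, passing the limit was not always enough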;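 note: 100% uses oxytocin at 75 nM as the full agonist control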
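assay system = CHO-OTR cells, human receptor | schedule = compound 6 min at room temperature before oxytocin, 100 s read | detection = Fluo-8 intracellular calcium fluorescence, ex 470-495, em 515-575 nm | evaluation = normalized max/min fluorescence ratio, % activation | control set = EC15 oxytocin alone as 0%, 75 nM oxytocin (EC100) as 100%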
TRPML3 agonist: agonists of human TRPML3 channel. Q8TDD5. HEK293 TRPML3-YFP, Fluo-8 calcium fluorescence; 100% = the carbachol control signal. activation, % at 3 µM. actives 0.29% (n = 220,000). AID 1448;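 active = activation above its plate's cutoff, the mean activation of the plate's test wells plus 3 SD, cut at about 12% in these data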;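 note: 0% = DMSO only wells and 100% = carbachol wells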
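system = HEK293 cells stably carrying human TRPML3-YFP | doses = one concentration, 3 µM nominal, 0.3% DMSO | timing = dye loading 1 h 37 °C then 30 min ambient, 125 s read | detection = Fluo-8 calcium dye fluorescence, ex 470-495, em 515-575 nm | benchmarks = high control carbachol 87 µM, low control DMSO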
OXTR agonist: agonists of human oxytocin receptor. P30559. CHO-OTR cells, Fluo-8 calcium fluorescence; normalized: DMSO 0%, oxytocin 100%. activation, % at 3 µM. actives 0.32% (n = 320,000). AID 2435;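 active = activation above the mean of all tested compounds plus 3 SD, cutoff set per screening run, cut at about 20% in these data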;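 note: peak over basal fluorescence ratio from a 100 s FLIPR kinetic read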
Starred values were filed as active, the others as inactive; . = not tested or not shown. Hits are enriched below; roughly 0.85% of the tested compounds scored in any of these assays.

SMILES	CRFBP-R2 agonist	V1aR counter	zfTRPN1 agonist	OXTR potentiate	TRPML3 agonist	OXTR agonist
COc1cccc(/C(O)=C/c2nc3ccc(C(=O)NCCc4ccc(Cl)cc4)cc3[nH]c2=O)c1	140*	.	1	.	1	.
O=C(Nc1ccc(Cl)cc1)Nc1ccc(Cl)c(Cl)c1	11	14	.	-11	.	18
Cc1ccc(C)c(Cn2nnc(C(=O)Nc3ccc4c(c3)OCCO4)c2N)c1	24	29*	.	-21	.	39*
Clc1nssc1=Nc1ccc(Br)cc1	107*	.	1	.	4	.
Cc1ccc(S(=O)(=O)N2CCN(c3ncnc4scc(-c5ccccc5)c34)CC2)cc1	127*	1	.	-3	.	-1
CC(=O)c1sc(NC(=O)Cc2c(F)cccc2Cl)nc1C	0	-1	.	-2	.	-1
COc1ccc(C(=O)c2sc3nc(-c4ccccc4)ccc3c2N)cc1	83*	7	2	-9	1	2
COC(=O)C1=NN(C(=O)c2ccc(Cl)cc2)C(O)(c2ccccc2)C1 (configuration not stated)	72*	1	2	-6	-1	8
CCCC(=O)N(Cc1cc2cc(OC)ccc2[nH]c1=O)c1ccc(OC)cc1	0	.	.	.	.	.
CCCCCCN1C=CC(=C/C=C(\C#N)C(=O)OCC)C=C1	247*	149*	65*	-16	55*	177*
CC1CC(C)CN(S(=O)(=O)N2CCCC(C(=O)NC(C)c3ccccc3)C2)C1 (configuration not stated)	0	1	.	3	.	-1
COc1cccc(CC2(CO)CCCN(Cc3cc4ccccc4[nH]3)C2)c1 (configuration not stated)	120*	3	7	-9	3	5
O=C(N/C=N/O)C(c1ccccc1)c1ncc(C(F)(F)F)cc1Cl (configuration not stated)	-1	0	.	-17	.	-1
CN(C)C=Nc1c(Br)cc(Br)c2nonc12	109*	84*	8	-17	8	106*
COc1cc(/C=C2\SC(=S)N(c3cccnc3)C2=O)ccc1O	9	26*	21*	-10	6	24*
Cc1ccc(CCNS(=O)(=O)c2ccc3c(c2)NC(=O)CCS3)cc1	-1	2	.	-4	.	0
c1ccc(CNc2ncnc3c2cnn3Cc2ccccc2)cc1	35	21*	6	-13	2	25*
CN(C)c1ccc(S(=O)(=O)N(C)C)cc1NC(=O)Cc1cccc2ccccc12	0	2	.	-4	.	1
Cc1cc(C)nc(/N=C(\N)Nc2ccc(OCCC(C)C)cc2)n1	75*	48*	.	-25	.	50*
COc1ccccc1N=C1NC(=O)/C(=C/c2ccc(N(C)C)cc2)S1	79*	24*	.	-22	.	25*
COC(=O)c1ccc2c(c1)C(=O)/C(=C/c1ccc(O)cc1)O2	77*	9	3	-8	1	16
CCc1cccc2cc3c(N)c(C(=O)Nc4ccc(S(=O)(=O)N5CCCC5)cc4)sc3nc12	63*	9	2	-7	2	9
COc1ccccc1C(CNC(=O)C(CCSC)NC(=O)c1ccccc1Cl)N1CCCC1 (configuration not stated)	-2	.	.	.	.	.
Cc1cc(C)c2c(n1)sc1c(O)cc(=O)[nH]c12	3	1	1	-10	1	-1
Cc1cc2nc3s/c(=C/c4ccc(-c5ccccc5C(=O)O)o4)c(=O)n3c2cc1C	141*	11	.	-9	.	10
COc1ccc(NC(=O)COC(=O)CN2C(=O)C3CCCCC3C2=O)cc1 (configuration not stated)	-1	.	.	.	.	.
COc1ccc(CCC(=O)NCC2CCCCC2)cc1OC	4	0	.	-3	.	0
COc1ccc(N(C=O)C(C(=O)Nc2c(C)cccc2C)c2ccccc2)cc1 (configuration not stated)	-5	-2	.	-6	.	-2

Screening data: PubChem, several laboratories
